Assay results as given in the EternaBench riboswitch data.

Tested on: MS2 coat protein
Assay: apparent Kd, MS2 coat protein; higher = weaker binding; RNA-MaP array
Summary of the method: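 Fluorescently labeled MS2 coat protein, from 1.5 nM to 3 μM, was incubated at room temperature with designed RNAs transcribed on an Illumina sequencing chip from sequenced DNA templates. Times ran from 0.8–1.5 h at the lowest concentrations to 10–20 min at the highest, in Tris-HCl pH 7.5 buffer with KCl, MgCl2, BSA, DTT, tRNA and Tween20, with or without input ligand. Each apparent Kd is the median of per-cluster binding-curve fits, and designs with fewer than 10 measured clusters were excluded.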

[1] = designed as: OFF switch for flavin mononucleotide, no ligand
[2] = ligand present: flavin mononucleotide, designed as: OFF switch for flavin mononucleotide
[3] = designed as: ON switch for flavin mononucleotide, no ligand
[4] = ligand present: flavin mononucleotide, designed as: ON switch for flavin mononucleotide
[5] = designed as: ON switch for tryptophan, no ligand
[6] = ligand present: tryptophan, designed as: ON switch for tryptophan
[7] = designed as: OFF switch for theophylline, no ligand
[8] = ligand present: theophylline, designed as: OFF switch for theophylline

Sequence	apparent Kd [1] [nM]	apparent Kd [2] [nM]	also measured
AAAAUUCUAGUGAGGAUAUGGUACGUUGUAGUAAGCCAGAAGGCACAUGAGGAUCACCCAUGUAUAAUGGACGA	31.1	148	–
UCUCAUCAGUAGAAGGGCAGACCCUAACAAGGUGCAGGAUAUACUCUAAGUCCUACAUGAGGAUCACCCAUGUCAUAUAUCGGG	323	196	–
UACAUGAGGAUCACCCAUGUGUGUAGCUAUUACUGUUACAUCUAGGAUAUGUCGGGAACUCAACAACAGAAGGAGAUAGAAGGA	–	–	apparent Kd [3]: 48.8 nM; apparent Kd [4]: 33.8 nM
UAGGUUAGGUAGAAGGGCAAGUAAUUCCACAUGAGGAUCACCCAUGUUCCUGUUUGGGAGGCUGUGCAGGAUAUACGAAAAUAA	117	153	–
CAUACGCCGCAGAAGGAAGGACAGACAUGAGGAUCACCCAUGUACACCGGUUUAUUGGGUGCACCUUAGGAUAUGCAAAAGAAC	–	–	apparent Kd [3]: 268 nM; apparent Kd [4]: 132 nM
GCAAAAUACAUGAGGAUCACCCAUGUUAAGUGGGCCUGAACAAGAAGGCAGCAAAUUUUAUUUUCUGAGGAUAUUGGCAUAUAU	30.2	36.8	–
AUCAAUGAUCGACAUGAGGAUCACCCAUGUGCUUGGCGACUAAGAAGGGCCAGGCCACCAAGGCGGCAGGAUAUUAGUAGGACC	84.2	24.3	–
GCAUUAGGGUAAGGAUAUUGAAUUAAACAUGGCAAAGUAAUUUUUGACAUGAGGAUCACCCAUGUCAAGAAGGUACUCAUUCAU	6.08	5.74	–
ACCCUCUAUGAGAAGGAGAGCUUCGCUAGUUAUCUAGGAUAUCACGGAGGACCACUGACACUCCGACAUGAGGAUCACCCAUGU	–	–	apparent Kd [3]: 16.5 nM; apparent Kd [4]: 13.9 nM
GCUCUGUCAGGAUAUAGGACGGCAACAGGCAAACUAAGCAACUAGAAGGGACAUGAGGAUCACCCAUGUAGCGC	9.33	9.2	–
GUAUCGGUUGAGAAGGCGGCGGAGACAUAACUUGGUCCCAACAUGAGGAUCACCCAUGUUAAAUCCGAGGAUAUCAACAAAGCC	6.84	18.9	–
CGCAAGAUCUUAGGAUAUCUGUGAGCCAAGACUAGAGAAGGAAGGAGGCUGUGCAACAUGAGGAUCACCCAUGUAUCCCGUGCA	39.7	35.4	–
UAUGUAUAGAAGGAUAUCUAAUUACGCCCGAUAAGAGAAGGUCUGACAUGAGGAUCACCCAUGUUAUGGGAGGC	18.1	23.3	–
GUCGUAGGCUAAGGAUAUAGUGAAAGAGUGAAGGCCUGAUCAGACAUGAGGAUCACCCAUGUGAACUAGAAGGUAGGCAAGGCU	13.5	12.5	–
AGCAUCGCAGGAUAUACAUGAGGAUCACCCAUGUAAAAUAACAAACUUGAACCUGCAAGUAGAAGGGCGUAACG	8.31	7.87	–
GCUAUAUCGUAGCUAACAUGAGGAUCACCCAUGUGAAGGAAGAGAAGGUGCAUCUAACAGACCCGCAAGGAUAUCUAGAUAAAG	–	–	apparent Kd [3]: 18.8 nM; apparent Kd [4]: 16.1 nM
GAGUACUGGUUAGGGAGAAAUACAUGAGGAUCACCCAUGUCCAGAAGGAUUCAGUAAGUGCCGGAAUAGGAUAUGGAACUAAAA	–	–	apparent Kd [3]: 246 nM; apparent Kd [4]: 105 nM
AUCAAGUCAGGAUAUGAACUAAAGAUGGAAAACGUAGCAAAACAGAAGGGACAUGAGGAUCACCCAUGUGGAAG	19.9	17	–
CCACUACAUGAGGAUCACCCAUGUCAGGAUAUCAACCACGCCUCUCCUUGGACGUAGAUGAGAAGGGACGUGGG	16.7	28.2	–
UAGUAAACCGCAGGAUAUCCAACUUGGGCACCAGGAGAAGGGCGAUUAACAUGAGGAUCACCCAUGUAUUCGGAGAGCUUACCU	–	–	apparent Kd [3]: 10.4 nM; apparent Kd [4]: 9.18 nM
GACGAGUAGACGGCCGCCACUAUGCUGCGCAGCCCUAGAAACGCACAUGAGGAUCACCCAUGUCUUAGGACCGGGUCGAACUUAA	–	–	apparent Kd [5]: 78.5 nM; apparent Kd [6]: 65.7 nM
GGAAUGUCGUAGGAUAUAUGAUCUGUAAGGUAGAUAGAAGGACGAACAUGAGGAUCACCCAUGUGGAGGAUGUU	15.5	27.5	–
UUUACGAACGUGGAAAUACAUGAGGAUCACCCAUGUCAAUUGUAGGAUAUCCGGCUCAAAGAAAUGGAGAAGGACAACGACUCC	–	–	apparent Kd [3]: 13.4 nM; apparent Kd [4]: 12.7 nM
GAACAUGAGGAUCACCCAUGUGCUAUUGGGAAUCGCGCUACAUAGGAUAUAGAGGCGACUGUACUCUAGAAGGAUGCUAGUUUC	38.3	37.8	–
GGGCCACCUCUAACAUGAGGAUCACCCAUGUUCGUCGGUUCCGAGGAUAUGUCUAGACGUAACGGACAGAAGGCGGUCCGGCUG	26.2	81	–
CAACCACACAUAAGGCAAGGACAUGAGGAUCACCCAUGUGGUAGAAGGCAUCCUAAUGCGGACGAUGAGGAUAUACGACGUGCA	75.5	50	–
CAUUACCAUGUUAGGAUAUCCUGCGGAAUUGCCCUGGAGAAGGAACAUGAGGAUCACCCAUGUGCACAAACAAC	17.6	26.1	–
UAAGCACAUGAGGAUCACCCAUGUAAGGAUAUCCGAUCAUGCAAUCCGGAGAUCACAAGGAGAAGGUACAUGCA	29.6	33.3	–

Sequence	apparent Kd [1] [nM]	apparent Kd [2] [nM]	also measured
UAAUUAACGUAGAAGGAAUCCCAUCCGUUGCAAUUAGGAUAUACGUUCCCUCGAACAUGAGGAUCACCCAUGUGGCAACCAUAU	14.7	13.8	–
UUCUCAUCGUACAUGAGGAUCACCCAUGUCUCCCAUUUACCCUAGGAUAUGAAAGACCUUUACUCUCAGAAGGAGGAUGAUGCA	–	–	apparent Kd [3]: 63.2 nM; apparent Kd [4]: 51.9 nM
UUAUAUUCUCAAUCGCCAUGUGCUUUAGAUACCAGUCUGAUAAAUGACCCUUGGCAGCUAGAGACAUGAGGAUCACCCAUGUCUU	–	–	apparent Kd [7]: 10.6 nM; apparent Kd [8]: 29.8 nM
CUCCUACAUGAGGAUCACCCAUGUGAGGAUAUCUCCCAGUGGGAAUAGUUUCCAUGGAAGAGAAGGCACAGUGA	24.4	30.9	–
CAACAGGAGCAGAAGGUCCAACUCAUAAAUACGGAAGGAUAUGCGUGACCAACUAAAGAAACAUGAGGAUCACCCAUGUAAGCG	–	–	apparent Kd [3]: 10.7 nM; apparent Kd [4]: 7.53 nM
UGCGGCGAAGGAUAUUGACCAAAACACAUGAGGAUCACCCAUGUACUCAUAACAUGCUAACAAGAAGGUCGCGUAA	15.9	13.8	–
AGAUUUUGCCAAGGAUAUUCGAUGCAUCAUGACAUGAGGAUCACCCAUGUAUAACGACUUGGGCUGAAGAAGGUGGACCAAGCU	11.8	12	–
AAUAUUAACGUCAGGAUAUGCCAUUCCCGUUGGCGGCAGAAGGGACAUGAGGAUCACCCAUGUGAAAACGUCAC	16.9	25.6	–
UCCACGGACCAAGGAUAUCCACAGUGAACCAGAGGAGAAGGUGGGAAUUACAUGAGGAUCACCCAUGUACGGGAUCUCCUGUAU	–	–	apparent Kd [3]: 47.5 nM; apparent Kd [4]: 41.7 nM
GUGGACAUGAGGAUCACCCAUGUAAGUCGGCGAGGACCGGUACGGCCGCCACUCGUGUUCUGUCUCAGCUCAAACGUAGCCGGAA	–	–	apparent Kd [5]: 36.3 nM; apparent Kd [6]: 17.9 nM
GGCCUUUCGGUAAGGAUAUCCCUCCGCGCAGAUUGGGAGAAGGUACAUGAGGAUCACCCAUGUUUUAUGGCUGC	9.4	10.8	–
UAAAUGUUUUAGAAGGGAUAAUGCGGCAUUGAAUCAGGAUAUAAAGCUAUAAACACAUGAGGAUCACCCAUGUCCCAGGUUAAA	–	–	apparent Kd [3]: 477 nM; apparent Kd [4]: 143 nM
AUGGAACAUGAGGAUCACCCAUGUUAGGAUAUCGGCGAAGGGAGUUUUAUACUCACUGCGAGAAGGAACGUGAC	25.2	18.7	–
AGUGGGUAUGGGCAGGAUAUACGUCGGGCGACAUGAGGAUCACCCAUGUUGGGCGGUGAAGUUGAGUAGAAGGGCCUCCGCCCGAA	–	–	apparent Kd [3]: 54.6 nM; apparent Kd [4]: 12.1 nM
AUCAUAAGAGUAGGAUAUCGACAUGAGGAUCACCCAUGUACCUUGGAUGACCGCUAAUGGUUUAUCGAGAAGGACUUUUCCUCC	8.2	10.2	–
AGUGUAUACAAGAAGGAACAUGGACUAGGAUUGUUAGGAUAUUGCAUAAACAUGAGGAUCACCCAUGUGCGACACGCCCACAUC	–	–	apparent Kd [3]: 35.4 nM; apparent Kd [4]: 21.7 nM
AUCACCUUCAAGAAGGUCCCAUACAUGAGGAUCACCCAUGUAAACAAAAUAAUAUGAAAUAAAAGGAAGGAUAUUGAACCAUGA	–	–	apparent Kd [3]: 55.1 nM; apparent Kd [4]: 30.3 nM
GAUCUGUGAGGAUAUUGUUAGAGCAUUCAACCAUCGAAUGCCAAGAAGGCACAUGAGGAUCACCCAUGUAGACA	7.9	10.4	–
UCUGGUUGAGGAUAUACAUGAGGAUCACCCAUGUCACCUAGCAAAGUAGAGAGUAAGUGUAGAAGGCAACCUUU	15.6	18.9	–
UUACAACAUGAGGAUCACCCAUGUUAGGAUAUACGAGGGACAGCGCGGUUAUAUCCCUGUAGAAGGAACACGGG	39.6	47.6	–
CGAAUAUAGGCUACGUGUCAUUGAGGCGAUACCAGAUUAUGCCAGAUCCCUUGGCAGCGCCAAACAUGAGGAUCACCCAUGUUCA	–	–	apparent Kd [7]: 22.1 nM; apparent Kd [8]: 29.3 nM
GAUCGUUGGGAGGAUAUCCGCAAGUCCAGGGAGGGAGAAGGCCCAACAUGAGGAUCACCCAUGUAGAAGCGCAU	51	77.6	–
GUCCUCGACACGGCCGCCACUGGCUCGCCUGUUGGCGCCGACCCACAUGAGGAUCACCCAUGUUCCAGGACCGGGUGUCACAGCA	–	–	apparent Kd [5]: 224 nM; apparent Kd [6]: 157 nM
ACCUGGCGGCAGAAGGCCCGCGAUUAACGUAAGGGAGGAUAUGCAUUGUGCGGUGGGACAUGAGGAUCACCCAUGUGCAGCCAG	672	409	–
CCCUCGUUAUAGAAGGUCACAUUAAAUAAACAUGAAGGAUAUAUACCCAUUACACAUGAGGAUCACCCAUGUUAGGGCUGGCAU	14.2	13.6	–
AUACCAACGGUCAGGAUAUAGGUAACAAGGAAAGACUAGAAGGGACAUGAGGAUCACCCAUGUUUUAACAUGAU	7.28	6.89	–
UAGUAACAUGAGGAUCACCCAUGUCCGGAUACCAGACAUAUACCAGUCCCUUGGCAGCCGCCAGUUAAAAUCUAACACAAAAGUU	–	–	apparent Kd (designed as: ON switch for theophylline, no ligand): 46.2 nM; apparent Kd (ligand present: theophylline, designed as: ON switch for theophylline): 21.5 nM
